Laboratory results published in ChEMBL document CHEMBL4052605, “Lissoclibadin 1, a Polysulfur Aromatic Alkaloid from the Indonesian Ascidian Lissoclinum cf. badium, Induces Caspase-Dependent Apoptosis in Human Colon Cancer Cells and Suppresses Tumor Growth in Nude Mice” (J Nat Prod, 2017).
The source made the active and inactive calls. No cut-off for these calls is given here.

Columns and labels:
HCT-15 [1] = assay: Antiproliferative activity against human HCT15 cells after 24 hrs by WST-1 assay; type: functional, cell-based; conditions: HCT-15, 24 h
Method in brief: (§1)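 WST-1 viability assay. Cells seeded at 5 × 10^3 per well and grown 24 h, then given lissoclibadins at 0.1−40 μM (etoposide 1.0−100 μM) in triplicate for 24 h. WST-1 added and absorbance read 4 h later at 450 nm, background subtracted at 650 nm. Viability expressed as % of control; IC50 taken as 50% inhibition of viability. Three experiments, mean ± SD.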

HeLa S3 [2] = assay: Antiproliferative activity against human HeLaS3 cells after 24 hrs by WST-1 assay; type: functional, cell-based; conditions: HeLa S3, 24 h; method in brief: as §1
HCT-15 [3] = assay: Induction of apoptosis in human HCT15 cells assessed as effect on cell adhesion at 5 uM in presence of pan-caspase inhibitor z-VAD-fmk by light microscopic analysis; type: functional, cell-based
MCF7 [4] = assay: Antiproliferative activity against human MCF7 cells assessed as nuclear chromatin condensation at 10 uM after 24 hrs by Hoechst-33258 staining-based fluorescent microscopic analysis; type: functional, cell-based
Method in brief: (§2)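 Cells at 5 × 10^4 cells/mL precultured 24 h, then treated 24 h (HCT-15 at 5 μM; HeLa-S3, MCF-7, NCI-H28 at 10 μM). Cells trypsinized, washed in PBS, fixed in 1.0% paraformaldehyde at 4 °C for 15 min, stained with 1 mg/mL Hoechst-33258 at 4 °C for 15 min. After washing, mounted in antifade reagent and examined by fluorescence microscopy.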

HCT-15 [5] = assay: Antiproliferative activity against human HCT15 cells assessed as fragmentation of nuclei at 5 uM after 24 hrs by Hoechst-33258 staining-based fluorescent microscopic analysis; type: functional, cell-based; method in brief: as §2
HeLa S3 [6] = assay: Antiproliferative activity against human HeLaS3 cells assessed as nuclear chromatin condensation at 10 uM after 24 hrs by Hoechst-33258 staining-based fluorescent microscopic analysis; type: functional, cell-based; method in brief: as §2
HeLa S3 [7] = assay: Antiproliferative activity against human HeLaS3 cells assessed as effect on cell morphology after 24 hrs by light microscopic analysis; type: functional, cell-based
Method in brief: (§3)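 Cancer cells treated with 0−10 μM and examined by light microscopy for changes in cell adhesion and morphology.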

HCT-15 [8] = assay: Antiproliferative activity against human HCT15 cells assessed as effect on cell morphology up to 10 uM after 24 hrs by light microscopic analysis; type: functional, cell-based; method in brief: as §3
HCT-15 [9] = assay: Antitumor activity against human HCT15 cells xenografted in BALB/c nu/nu athymic mouse assessed as tumor growth inhibition at 25 mg/kg/day administered intratumorally on day 0, 2, 4, 6, 8 and 10 measured on day 28 post dose relative to control; type: functional; conditions: read-out: TGI
Method in brief: (§4)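 Female 6-week-old Balb/c nu/nu mice injected subcutaneously in the lower back with HCT-15 cells (1 × 10^8/mL) mixed 1:1 with Matrigel. Once tumors reached 50−100 mm3 (day 0), mice were randomized, 6 per group. Dosing was intratumoral in PBS with 5% DMSO and 5% glucose on days 0, 2, 4, 6, 8 and 10; controls received vehicle. Tumor volume (L×W×D×π/6) and body weight measured every other day to day 28.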

HCT-15 [10] = assay: Antiproliferative activity against human HCT15 cells assessed as effect on cell adhesion after 24 hrs by light microscopic analysis; type: functional, cell-based; method in brief: as §3
HCT-15 [11] = assay: Induction of apoptosis in human HCT15 cells assessed as effect on cell morphology at 5 uM in presence of caspase-9 inhibitor z-LEHD-fmk by light microscopic analysis; type: functional, cell-based
MCF7 [12] = assay: Antiproliferative activity against human MCF7 cells assessed as fragmentation of nuclei at 10 uM after 24 hrs by Hoechst-33258 staining-based fluorescent microscopic analysis; type: functional, cell-based; method in brief: as §2
HCT-15 [13] = assay: Antiproliferative activity against human HCT15 cells assessed as effect on cell morphology after 24 hrs by light microscopic analysis; type: functional, cell-based; method in brief: as §3
HCT-15 [14] = assay: Antiproliferative activity against human HCT15 cells assessed as nuclear chromatin condensation at 5 uM after 24 hrs by Hoechst-33258 staining-based fluorescent microscopic analysis; type: functional, cell-based; method in brief: as §2
NCI-H28 [15] = assay: Antiproliferative activity against human NCI-H28 cells assessed as nuclear fragmentation at 10 uM after 24 hrs by Hoechst-33258 staining-based fluorescent microscopic analysis; type: functional, cell-based; method in brief: as §2
NCI-H28 [16] = assay: Antiproliferative activity against human NCI-H28 cells assessed as effect on cell adhesion up to 10 uM after 24 hrs by light microscopic analysis; type: functional, cell-based; method in brief: as §3
HCT-15 [17] = assay: Induction of apoptosis in human HCT15 cells assessed as late apoptotic cells at 5 uM by annexin V-FITC/propidium iodide staining-based flow cytometric analysis; type: functional, cell-based; conditions: TDE = time-dependent effect
Method in brief: (§5)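 HCT-15 cells at 5 × 10^4 cells/mL precultured 24 h, then given 5.0 μM in DMSO or DMSO alone (final 0.1%) for 3, 6, 12 or 24 h. Adherent cells trypsinized, pooled, stained with annexin V-FITC and PI, and analysed by flow cytometry. Early apoptosis = annexin V+/PI−; late = annexin V+/PI+. Three independent experiments, mean ± SD.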

HCT-15 [18] = assay: Induction of apoptosis in human HCT15 cells at 5 uM after 12 hrs in presence of caspase-9 inhibitor z-LEHD-fmk by annexin V-FITC/propidium iodide staining-based flow cytometric analysis; type: functional, cell-based
Method in brief: (§6)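 HCT-15 cells at 5 × 10^4 cells/mL precultured 24 h, then given z-VAD-fmk, z-IETD-fmk or z-LEHD-fmk at 50 μM for 30 min before 5.0 μM compound in DMSO (DMSO final 0.1%). Annexin V-FITC/PI staining read by flow cytometry. Three independent experiments, mean ± SD; one-way ANOVA with Bonferroni post hoc tests.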

HCT-15 [19] = assay: Induction of apoptosis in human HCT15 cells assessed as effect on cell adhesion at 5 uM in presence of caspase-9 inhibitor z-LEHD-fmk by light microscopic analysis; type: functional, cell-based
NCI-H28 [20] = assay: Antiproliferative activity against human NCI-H28 cells after 24 hrs by WST-1 assay; type: functional, cell-based; conditions: NCI-H28, 24 h; method in brief: as §1
HeLa S3 [21] = assay: Antiproliferative activity against human HeLaS3 cells assessed as effect on cell adhesion after 24 hrs by light microscopic analysis; type: functional, cell-based; method in brief: as §3
HCT-15 [22] = assay: Induction of apoptosis in human HCT15 cells at 5 uM after 12 hrs in presence of caspase-8 inhibitor z-IETD-fmk by annexin V-FITC/propidium iodide staining-based flow cytometric analysis; type: functional, cell-based; method in brief: as §6
MCF7 [23] = assay: Antiproliferative activity against human MCF7 cells assessed as effect on cell adhesion after 24 hrs by light microscopic analysis; type: functional, cell-based; method in brief: as §3
MCF7 [24] = assay: Antiproliferative activity against human MCF7 cells after 24 hrs by WST-1 assay; type: functional, cell-based; conditions: MCF7, 24 h; method in brief: as §1
Mus musculus = assay: Toxicity in BALB/c nu/nu athymic mouse xenografted with human HCT15 cells assessed as body weight loss at 5 to 25 mg/kg administered intratumorally treated on day 0, 2, 4, 6, 8 and 10 measured every second day for 28 days; type: organism-based; conditions: in vivo, other, 672 h; method in brief: as §4
MCF7 [25] = assay: Antiproliferative activity against human MCF7 cells assessed as effect on cell adhesion up to 10 uM after 24 hrs by light microscopic analysis; type: functional, cell-based; method in brief: as §3
HCT-15 [26] = assay: Induction of apoptosis in human HCT15 cells at 5 uM after 12 hrs in presence of pan-caspase inhibitor z-VAD-fmk by annexin V-FITC/propidium iodide staining-based flow cytometric analysis (reference value: 64%); type: functional; method in brief: as §6
MCF7 [27] = assay: Antiproliferative activity against human MCF7 cells assessed as effect on cell morphology up to 10 uM after 24 hrs by light microscopic analysis; type: functional, cell-based; method in brief: as §3
HCT-15 [28] = assay: Antiproliferative activity against human HCT15 cells assessed as effect on cell adhesion up to 10 uM after 24 hrs by light microscopic analysis; type: functional, cell-based; method in brief: as §3
NCI-H28 [29] = assay: Antiproliferative activity against human NCI-H28 cells assessed as nuclear chromatin condensation at 10 uM after 24 hrs by Hoechst-33258 staining-based fluorescent microscopic analysis; type: functional, cell-based; method in brief: as §2
NCI-H28 [30] = assay: Antiproliferative activity against human NCI-H28 cells assessed as effect on cell morphology up to 10 uM after 24 hrs by light microscopic analysis; type: functional, cell-based; method in brief: as §3
MCF7 [31] = assay: Antiproliferative activity against human MCF7 cells assessed as effect on cell morphology after 24 hrs by light microscopic analysis; type: functional, cell-based; method in brief: as §3
HeLa S3 [32] = assay: Antiproliferative activity against human HeLaS3 cells assessed as effect on cell morphology up to 10 uM after 24 hrs by light microscopic analysis; type: functional, cell-based; method in brief: as §3
HCT-15 [33] = assay: Antitumor activity against human HCT15 cells xenografted in BALB/c nu/nu athymic mouse assessed as tumor growth inhibition at 5 mg/kg administered intratumorally on day 0, 2, 4, 6, 8 and 10 measured up to 28 days; type: functional, organism-based; method in brief: as §4
NCI-H28 [34] = assay: Antiproliferative activity against human NCI-H28 cells assessed as effect on cell adhesion after 24 hrs by light microscopic analysis; type: functional, cell-based; method in brief: as §3
HCT-15 [35] = assay: Induction of apoptosis in human HCT15 cells assessed as early apoptotic cells at 5 uM after 12 hrs by annexin V-FITC/propidium iodide staining-based flow cytometric analysis relative to control; type: functional; method in brief: as §5
HCT-15 [36] = assay: Induction of apoptosis in human HCT15 cells assessed as effect on cell morphology at 5 uM in presence of caspase-8 inhibitor z-IETD-fmk by light microscopic analysis; type: functional, cell-based
HCT-15 [37] = assay: Induction of apoptosis in human HCT15 cells assessed as early apoptotic cells at 5 uM after 24 hrs by annexin V-FITC/propidium iodide staining-based flow cytometric analysis relative to control; type: functional; method in brief: as §5
HCT-15 [38] = assay: Induction of apoptosis in human HCT15 cells assessed as early apoptotic cells at 5 uM after 6 hrs by annexin V-FITC/propidium iodide staining-based flow cytometric analysis relative to control; type: functional; method in brief: as §5
HCT-15 [39] = assay: Induction of apoptosis in human HCT15 cells assessed as effect on cell adhesion at 5 uM in presence of caspase-8 inhibitor z-IETD-fmk by light microscopic analysis; type: functional, cell-based
NCI-H28 [40] = assay: Antiproliferative activity against human NCI-H28 cells assessed as effect on cell morphology after 24 hrs by light microscopic analysis; type: functional, cell-based; method in brief: as §3
HeLa S3 [41] = assay: Antiproliferative activity against human HeLaS3 cells assessed as fragmentation of nuclei at 10 uM after 24 hrs by Hoechst-33258 staining-based fluorescent microscopic analysis; type: functional, cell-based; method in brief: as §2
HeLa S3 [42] = assay: Antiproliferative activity against human HeLaS3 cells assessed as effect on cell adhesion up to 10 uM after 24 hrs by light microscopic analysis; type: functional, cell-based; method in brief: as §3
HCT-15 [43] = assay: Induction of apoptosis in human HCT15 cells assessed as effect on cell morphology at 5 uM in presence of pan-caspase inhibitor z-VAD-fmk by light microscopic analysis; type: functional, cell-based
HCT-15 [44] = assay: Induction of apoptosis in human HCT15 cells assessed as early apoptotic cells at 5 uM after 3 hrs by annexin V-FITC/propidium iodide staining-based flow cytometric analysis relative to control; type: functional; method in brief: as §5

COc1c(OC)c2c(c(CCN(C)C)c1SC)Sc1c(OC)c(OC)c(SC)c(CCN(C)C)c1S2 [LISSOCLIBADIN 3]
IC50 (HCT-15 [1]): 13.2 µM
IC50 (HeLa S3 [2]): 16 µM

COc1c(OC)c2c(c(CCN(C)C)c1SC)SSc1c(CCN(C)C)c(SC)c(OC)c(OC)c1Sc1c(OC)c(OC)c(SC)c(CCN(C)C)c1S2 [LISSOCLIBADIN 1]
Activity (HCT-15 [3]): Active
Activity (MCF7 [4]): Active
Activity (HCT-15 [5]): Active
Activity (HeLa S3 [6]): Active
Activity (HeLa S3 [7]): Dose-dependent effect
Activity (HCT-15 [8]): Active
inhibition in vivo at 25 mg/kg/day (HCT-15 [9]): 60%
Activity (HCT-15 [10]): Dose-dependent effect
Activity (HCT-15 [11]): Active
Activity (MCF7 [12]): Active
Activity (HCT-15 [13]): Dose-dependent effect
Activity (HCT-15 [14]): Active
Activity (NCI-H28 [15]): Active
Activity (NCI-H28 [16]): Active
IC50 (HCT-15 [1]): 4 µM
Activity (HCT-15 [17]): Tde
Activity (HCT-15 [18]): Active
Activity (HCT-15 [19]): Active
IC50 (NCI-H28 [20]): 7.1 µM
Activity (HeLa S3 [21]): Dose-dependent effect
IC50 (HeLa S3 [2]): 6.3 µM
Activity (HCT-15 [22]): Active
Activity (MCF7 [23]): Dose-dependent effect
IC50 (MCF7 [24]): 7.6 µM
Activity (Mus musculus): Non-Toxic
Activity (MCF7 [25]): Active
Activity (HCT-15 [26]): 11%
Activity (MCF7 [27]): Active
Activity (HCT-15 [28]): Active
Activity (NCI-H28 [29]): Active
Activity (NCI-H28 [30]): Active
Activity (MCF7 [31]): Dose-dependent effect
Activity (HeLa S3 [32]): Active
TGI (HCT-15 [33]): inactive
Activity (NCI-H28 [34]): Dose-dependent effect
Activity (HCT-15 [35]): 43%
Activity (HCT-15 [36]): Active
Activity (HCT-15 [37]): 40%
Activity (HCT-15 [38]): 37%
Activity (HCT-15 [39]): Active
Activity (NCI-H28 [40]): Dose-dependent effect
Activity (HeLa S3 [41]): Active
Activity (HeLa S3 [42]): Active
Activity (HCT-15 [43]): Active
Activity (HCT-15 [44]): 11%
